From article PMC2913441 (Chemical biology & drug design, 2010)

Columns and labels:
Assay type in all cases: binding
Mdm2 [1] = target: T1, Mdm2 (Homo sapiens, UniProt Q00987); assay: Interaction with Mdm2; conditions: result in words; assay not stated
Target sequence in this assay (Q00987 whole entry): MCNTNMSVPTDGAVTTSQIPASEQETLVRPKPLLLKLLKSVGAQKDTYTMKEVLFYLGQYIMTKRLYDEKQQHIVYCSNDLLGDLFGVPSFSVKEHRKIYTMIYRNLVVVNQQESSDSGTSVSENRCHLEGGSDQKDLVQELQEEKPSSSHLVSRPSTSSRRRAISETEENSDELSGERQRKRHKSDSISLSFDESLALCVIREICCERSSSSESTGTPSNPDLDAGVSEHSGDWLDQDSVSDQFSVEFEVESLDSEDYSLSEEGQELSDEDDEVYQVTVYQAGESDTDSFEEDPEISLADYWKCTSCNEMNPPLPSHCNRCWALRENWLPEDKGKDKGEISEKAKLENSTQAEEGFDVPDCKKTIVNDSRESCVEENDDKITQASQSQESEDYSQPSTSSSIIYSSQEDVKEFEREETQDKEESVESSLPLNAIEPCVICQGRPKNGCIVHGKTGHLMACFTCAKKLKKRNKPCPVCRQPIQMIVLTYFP

Mdm2 [2] = target: T1, Mdm2; assay: Fluorescence polarization; conditions: read-out: inhibition constant (Ki) of Mdm2; FP assay, competition with p53-like peptide
In short: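 Competitive fluorescence polarization assay: a fluorescent p53-like peptide is bound to recombinant Mdm2 and displaced by the test compound across a range of concentrations, giving dose–response curves. The binding constant and inhibition curves were fitted to derive Ki.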
Target sequence in this assay (Q00987 1-118): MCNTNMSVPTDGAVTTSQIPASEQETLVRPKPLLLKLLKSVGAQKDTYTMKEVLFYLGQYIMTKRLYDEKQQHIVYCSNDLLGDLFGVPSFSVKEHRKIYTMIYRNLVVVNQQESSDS

Mdm2/p53 complex = Mdm2/p53 complex (Homo sapiens, UniProt Q00987); assay: NMR-based antagonist induced dissociation assay; conditions: read-out: dissociation constant (Kd) of the compound-Mdm2 interaction; AIDA-NMR; 14 μM Mdm2/p53 complex mixed with compound in 1:1 molar ratio
In short: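 Variant of antagonist-induced dissociation NMR (SEI-AIDA). The preformed Mdm2/p53 complex (14 μM) is mixed with the test compound at a 1:1 molar ratio. The amount of p53 released from the complex is estimated from the 1D spectrum. The Kd of the Mdm2–compound interaction is then calculated from the released fraction.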

Mdm2/p53 complex, sequence (Q00987 1-118, one chain of several): as the sequence (Q00987 1-118) above

| interaction with Mdm2 (Mdm2 [1]) | Ki (Mdm2 [2]) | Kd (Mdm2/p53 complex) | Structure (SMILES) |
| --- | --- | --- | --- |
| weak interaction |  |  | Cc1cc(C)c(NC(=O)C2C(=O)Nc3sc4c(c3C(=O)N2Cc2ccc(Cl)cc2)CCCC4)c(C)c1 (centres unmarked) [5a-6, 3,4,6,7,8,9-Hexahydro-3-(N-mesityl)-carboxamide-4-(4-chlorobenzyl)-1H-benzothieno-[2,3-e]-1,4-diazepine-2,5-dione] |
|  | 40 µM | 30 ± 20 µM | O=C(NCc1ccccc1)C1C(=O)Nc2sc3c(c2C(=O)N1Cc1ccc(Cl)cc1)CCCC3 (centres unmarked) [5a-7, 3,4,6,7,8,9-Hexahydro-3-(N-benzyl)-carboxamide-4-(4-chlorobenzyl)-1H-benzothieno-[2,3-e]-1,4-diazepine-2,5-dione] |
|  | 45 µM | 10 ± 6 µM | O=C(NCc1ccc(Cl)c(Cl)c1)C1C(=O)Nc2sc3c(c2C(=O)N1Cc1ccc(Cl)cc1)CCCC3 (centres unmarked) [5a-8, 3,4,6,7,8,9-Hexahydro-3-(N-3,4-dichlorobenzyl)-carboxamide-4-(4-chlorobenzyl)-1H-benzothieno-[2,3-e]-1,4-diazepine-2,5-dione] |
